Broadly, the IC50 is the concentration at which inhibition is half-maximal. Low values mean inhibition by little substance, high ones a need for much substance.

The values below come from ChEMBL document CHEMBL1155748, “New jatrophane diterpenoid esters from Euphorbia turczaninowii” (J Nat Prod, 2001).

Converted amounts (≈) assume the structure as drawn.

Series [1] is filed under the species Mus musculus. Nature of the series: Toxicity in mouse assessed as irritant dose causing ear redness after 24 hours by inflammation assay. The class given is organism-based. The settings on record: in vivo. The procedure, abridged:
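Compound applied to the mouse ear as an acetone (Me2CO) solution. Ear redness was scored 4 and 24 h after application. […] TPA served as the reference irritant.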

A further series has as its system B16. Nature of the series: Cytotoxicity against mouse B16 cells by MTT assay. Format: functional, cell-based.
Series [2] is filed under the species Mus musculus. Nature of the series: Toxicity in mouse assessed as irritant dose causing ear redness after 4 hours by inflammation assay. The class given is organism-based. The settings on record: in vivo. The gist of the method:
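Test solution in Me2CO applied to the mouse ear; ear redness scored 4 and 24 h after application. […] TPA (12-O-tetradecanoylphorbol 13-acetate) run as reference irritant.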

Regarding `C=C1[C@H](OC(C)=O)[C@H]2[C@@H](OC(C)=O)[C@@H](C)C[C@]2(OC(C)=O)C(=O)[C@@H](C)/C=C/C(C)(C)C(=O)[C@H](OC(C)=O)[C@H]1OC(C)=O`, in the series listed under Mus musculus [1], the ID50 is more than 100 µg. Regarding `C=C1[C@H](OC(C)=O)[C@H]2[C@@H](OC(C)=O)[C@@H](C)C[C@]2(OC(C)=O)C(=O)[C@@H](C)/C=C/C(C)(C)C(=O)[C@H](OC(C)=O)[C@H]1OC(=O)c1ccccc1`, the ID50 in the series listed under Mus musculus [1] is more than 100 µg.

For the molecule `C=C1[C@H](OC(C)=O)[C@@H](OC(C)=O)[C@@H](OC(C)=O)C(C)(C)/C=C/[C@H](C)C(=O)[C@@]2(OC(C)=O)C[C@@](C)(OC(=O)c3ccccc3)[C@H](OC(C)=O)[C@@H]2[C@H]1OC(C)=O`, the ID50 in the series listed under Mus musculus [1] is more than 100 µg. This molecule also had an IC50 in the series on B16 of more than 5 µg/mL. Turning to `C=C1[C@H](OC(=O)c2ccccc2)[C@@H](OC(C)=O)[C@@H](OC(C)=O)C(C)(C)/C=C/[C@H](C)C(=O)[C@@]2(OC(C)=O)C[C@@](C)(OC(C)=O)[C@H](OC(C)=O)[C@@H]2[C@H]1OC(C)=O`, the ID50 in the series listed under Mus musculus [1] was more than 100 µg. The same molecule gave an IC50 in the series with B16 of more than 5 µg/mL. In the case of `C=C1[C@H](OC(C)=O)[C@H]2[C@@H](OC(C)=O)[C@](C)(OC(=O)c3ccccc3)C[C@]2(OC(C)=O)C(=O)[C@@H](C)/C=C/C(C)(C)C(=O)[C@H](OC(C)=O)[C@H]1OC(C)=O`, in the series filed under Mus musculus [1], the ID50 was more than 100 µg. `C=C1[C@H](OC(=O)c2ccccc2)[C@@H](OC(C)=O)[C@@H](OC(C)=O)C(C)(C)/C=C/[C@H](C)C(=O)[C@@]2(OC(C)=O)C[C@H](C)[C@H](OC(C)=O)[C@@H]2[C@H]1OC(C)=O`: in the series filed under Mus musculus [1], the ID50 was more than 100 µg. With `CCCCCCCCCCCCCC(=O)O[C@@H]1[C@@H](C)[C@@]2(O)[C@@H](C=C(CO)C[C@]3(O)C(=O)C(C)=C[C@@H]23)[C@@H]2C(C)(C)[C@]12OC(C)=O` [PHORBOL MYRISTATE ACETATE], the ID50 worked out at 0.0085 µg in the series listed under Mus musculus [1] and 0.012 µg in the series filed under Mus musculus [2]. The molecule `CC[C@]1(O)C[C@@H]2CN(CCc3c([nH]c4ccccc34)[C@@](C(=O)OC)(c3cc4c(cc3OC)N(C)[C@H]3[C@@](O)(C(=O)OC)[C@H](OC(C)=O)[C@]5(CC)C=CCN6CC[C@]43[C@@H]65)C2)C1` [VINBLASTINE] had an IC50 in the series on B16 of 3.6 µg/mL (≈ 4.44 µM).
